Target: Potassium channel subfamily K member 9 (Homo sapiens) (UniProt Q9NPC2)
Test: KCNK9 potassium channel inhibitors, SAR follow-up, HEK293 cells, thallium flux, round II (AID 540322)
Settings: HEK293-KCNK9, FluxOR thallium flux fluorescence;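 active = compounds lowering KCNK9 channel thallium flux at some tested dose, with a fitted concentration-response curve; inactive = the rest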
Method in brief: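 System: stable KCNK9-expressing HEK293 cells; Also added: K2SO4 plus Tl2SO4 stimulus (5x stock); Doses: multi-concentration series; Times: dye 90 min, compound 20 min, room temperature; Detection: FluxOR thallium-sensitive dye fluorescence, 110 s kinetic read post-stimulus; Evaluation: IC50 from normalized fluorescence change; Repeats: replicate concentration-response data per compound.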

Potassium channel subfamily K member 9 (Homo sapiens), sequence (Q9NPC2 whole entry, looked up): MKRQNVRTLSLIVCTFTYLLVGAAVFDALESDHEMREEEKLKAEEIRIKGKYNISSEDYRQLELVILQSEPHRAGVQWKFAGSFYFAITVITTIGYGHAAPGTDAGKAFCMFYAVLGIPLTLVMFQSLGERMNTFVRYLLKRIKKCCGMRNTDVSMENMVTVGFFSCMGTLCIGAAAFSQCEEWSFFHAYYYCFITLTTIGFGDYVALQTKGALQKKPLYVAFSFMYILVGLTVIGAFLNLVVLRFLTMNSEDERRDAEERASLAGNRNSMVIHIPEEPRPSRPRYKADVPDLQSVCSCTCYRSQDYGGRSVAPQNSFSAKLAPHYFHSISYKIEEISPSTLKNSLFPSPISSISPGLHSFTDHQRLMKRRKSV

IC50, active:
CCOc1ccccc1NC(=O)c1cccc(NC(=O)c2ccccc2)c1 1430 nM
COc1ccc(-c2n[nH]c(=S)n2C(C)C2CC3CCC2C3)cc1 (stereo not given) 1730 nM
CCOc1ccccc1NC(=O)c1cccc(NC(=O)c2ccccc2C(F)(F)F)c1 320 nM
CC(C1CC2CCC1C2)n1c(-c2ccccc2)n[nH]c1=S (stereo not given) 520 nM
Cc1cccc(C(=O)Nc2cccc(NC(=O)c3ccccc3OCC(C)C)c2)c1 3390 nM
CCOc1ccccc1NC(=O)c1cccc(NC(=O)CC2CCCCC2)c1 1920 nM
COc1ccccc1NC(=O)c1cccc(NC(=O)c2ccccc2C(F)(F)F)c1 1320 nM
CCOc1ccccc1C(=O)Nc1cccc(NC(=O)c2ccccc2C(F)(F)F)c1 1040 nM
COc1ccccc1NC(=O)c1cccc(NC(=O)C2CCCC2)c1 1550 nM
Cc1cccc(C(=O)Nc2cccc(NC(=O)c3cccc(Cl)c3)c2)c1 13400 nM
CC(C1CC2CCC1C2)n1c(-c2ccoc2)n[nH]c1=S (stereo not given) 4250 nM
CCOc1ccccc1C(=O)Nc1cccc(NC(=O)c2cccc(C)c2)c1 570 nM
CCOc1ccccc1NC(=O)c1cccc(NC(=O)C2CCCC2)c1 1840 nM
CCOc1ccccc1C(=O)Nc1cccc(NC(=O)c2ccccc2OC)c1 1980 nM
COc1ccccc1NC(=O)c1cccc(NC(=O)CC2CCCC2)c1 2630 nM
CC(C1CC2CCC1C2)n1c(-c2ccco2)n[nH]c1=S (stereo not given) 320 nM
CC(C1CC2CCC1C2)n1c(C2CCOC2)n[nH]c1=S (stereo not given) 10300 nM
COc1ccccc1C(=O)Nc1cccc(NC(=O)c2ccccc2C)c1 3490 nM
Cc1cccc(C(=O)Nc2cccc(NC(=O)c3ccccc3)c2)c1 1820 nM
CCOc1ccccc1NC(=O)c1cccc(NC(=O)c2ccccc2Cl)c1 2630 nM
COc1cccc(OC)c1C(=O)Nc1cccc(NC(=O)c2cccc(C)c2)c1 19200 nM
CC(C1CC2CCC1C2)n1c(-c2cccc(Cl)c2)n[nH]c1=S (stereo not given) 440 nM
CCOc1ccccc1NC(=O)c1cccc(NC(=O)c2ccc(C)cc2)c1 14700 nM
COc1ccccc1C(=O)Nc1cccc(NC(=O)c2ccccc2OC(F)(F)F)c1 1170 nM
CCOc1ccccc1NC(=O)c1cccc(NC(=O)c2ccccc2C)c1 4290 nM
CCOc1ccccc1NC(=O)c1cccc(NC(=O)C2CC2)c1 10200 nM
Cc1cccc(C(=O)Nc2cccc(NC(=O)c3ccco3)c2)c1 1670 nM
CC(C1CC2CCC1C2)n1c(-c2ccsc2)n[nH]c1=S (stereo not given) 1000 nM
CCOc1ccccc1NC(=O)c1cccc(NC(=O)c2ccccc2OC)c1 1180 nM
Cc1cccc(C(=O)Nc2cccc(NC(=O)c3cccs3)c2)c1 6850 nM
O=C(Nc1cccc(NC(=O)c2ccccn2)c1)c1ccccc1 5370 nM
COc1cccc(-c2n[nH]c(=S)n2C(C)C2CC3CCC2C3)c1 (stereo not given) 210 nM
CCOc1ccccc1NC(=O)c1cccc(NC(=O)C(C)(C)C)c1 30600 nM
COc1cccc(C(=O)Nc2cccc(NC(=O)c3cccc(C)c3)c2)c1 29300 nM
Cc1ccccc1-c1n[nH]c(=S)n1C(C)C1CC2CCC1C2 (stereo not given) 720 nM
CC(C1CC2CCC1C2)n1c(-c2ccccc2Cl)n[nH]c1=S (stereo not given) 470 nM
COc1ccccc1NC(=O)c1cccc(NC(=O)c2ccccc2OC)c1 3020 nM
COc1cccc(C(=O)Nc2cccc(NC(=O)c3ccccc3)c2)c1 25900 nM
CCOc1ccccc1NC(=O)c1cccc(NC(=O)CC2CCCC2)c1 4170 nM
COc1ccccc1-c1n[nH]c(=S)n1C(C)C1CC2CCC1C2 (stereo not given) 840 nM
Cc1cccc(C(=O)Nc2cccc(NC(=O)c3ccccc3C)c2)c1 940 nM
CCOc1ccccc1NC(=O)c1cccc(NC(=O)C2CCCCC2)c1 1300 nM
Cc1cccc(C(=O)Nc2cccc(NC(=O)c3cccc(C)c3)c2)c1 990 nM
CCOc1cccc(NC(=O)c2cccc(NC(=O)C3CCCC3)c2)c1 4070 nM
CCOc1ccccc1C(=O)Nc1cccc(NC(=O)C2CCCC2)c1 1110 nM
COc1ccccc1C(=O)Nc1cccc(NC(=O)c2ccccc2)c1 1740 nM
O=C(Nc1cccc(NC(=O)c2ccccc2C(F)(F)F)c1)c1ccccc1 7210 nM
COc1ccccc1C(=O)Nc1cccc(NC(=O)c2cccc(C)c2)c1 2720 nM
Cc1cccc(C(=O)Nc2cccc(NC(=O)c3ccccc3OC(F)(F)F)c2)c1 1050 nM
O=C(Nc1ccccc1Cl)c1cccc(NC(=O)C2CCCC2)c1 5780 nM
Cc1ccccc1C(=O)Nc1cccc(NC(=O)c2ccccc2)c1 6480 nM
COc1ccccc1NC(=O)c1cccc(NC(=O)C2CCCCC2)c1 2160 nM
CCOc1ccccc1NC(=O)c1cccc(NC(=O)c2cccc(C)c2)c1 290 nM
CCOc1ccccc1NC(=O)c1cccc(NC(=O)c2cccc(C(F)(F)F)c2)c1 1380 nM
COc1ccccc1C(=O)Nc1cccc(NC(=O)c2ccccc2OC)c1 3620 nM
CCOc1ccccc1NC(=O)c1cccc(NC(=O)c2cccc(Cl)c2)c1 1840 nM
O=C(Nc1cccc(NC(=O)C2CCCCC2)c1)c1ccccc1 8000 nM
CCOc1ccccc1NC(=O)c1cccc(NC(=O)c2ccccc2OC(F)(F)F)c1 800 nM
CCOc1ccccc1NC(=O)c1cccc(NC(=O)c2cccc(OC)c2)c1 2330 nM
Cc1cccc(C(=O)Nc2cccc(NC(=O)c3ccccc3Cl)c2)c1 19800 nM
COc1ccccc1NC(=O)c1cccc(NC(=O)c2ccccc2)c1 1410 nM
Cc1cccc(C(=O)Nc2cccc(NC(=O)c3ccccc3C(F)(F)F)c2)c1 12900 nM
Cc1cccc(C(=O)Nc2cccc(NC(=O)C3CCCCC3)c2)c1 11900 nM
Cc1cccc(C(=O)Nc2cccc(NC(=O)c3ccccc3C(C)C)c2)c1 2390 nM
COc1ccccc1C(=O)Nc1cccc(NC(=O)c2ccccc2C(C)C)c1 740 nM
